Source: ChEMBL document CHEMBL2034874, “5-acetyl-2-arylbenzimidazoles as antiviral agents. Part 4” (Eur J Med Chem, 2012)

Key:
[1] = Cytotoxicity against human MT4 cells after 96 hrs by MTT assay; type: cell-based
Summary of the method: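 Exponentially growing MT-4 cells seeded at 1×10^5 cells/mL in RPMI-1640 with 10% FBS and incubated with serial compound dilutions at 37 °C and 5% CO2. Viability measured by MTT after 96 h. CC50 by linear regression against untreated controls.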

[2] = system: Human immunodeficiency virus 1; test: Antiviral activity against HIV1 3B infected in human MT4 cells assessed as inhibition of virus-induced cytopathogenicity after 4 days by MTT assay; type: functional, organism-based; details: Human immunodeficiency virus 1, 3B, MT4, 96 h
Summary of the method: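 MT-4 cells (1×10^4/well) in RPMI with serial compound dilutions, infected with HIV-1 IIIB at 100 CCID50 (m.o.i. 0.01). Viability measured by MTT after 4 days at 37 °C. EC50 for 50% protection from cytopathogenicity obtained by linear regression against untreated controls.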

[3] = Cytotoxicity against MDBK cells after 48 to 96 hrs by MTT assay; type: cell-based, Bos taurus; details: cattle
Summary of the method: (§1)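 Mock-infected MDBK (6×10^5 cells/mL, MEM-E with 10% horse serum) or BHK (1×10^6 cells/mL, MEM-E with 10% FBS) cells incubated with serial compound dilutions at 37 °C and 5% CO2. Viability measured by MTT after 48–96 h. CC50 by linear regression against untreated controls.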

[4] = Antiviral activity against BVDV1 NADL ATCC VR-534 infected in MDBK cells assessed as inhibition of virus-induced cytopathogenicity after 3 to 4 days by MTT assay; type: functional, cell-based, Bovine viral diarrhea virus 1-NADL; details: Bovine viral diarrhea virus isolates and strains, ATCC VR-534, MDBK
Summary of the method: (§2)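 BHK (5×10^4/well) or MDBK (3×10^4/well) cells grown to confluent monolayers overnight, infected at m.o.i. 0.01 in maintenance MEM-Earl with 0.5% inactivated FBS. Serially diluted compounds added after 1 h. Viability read by MTT after 3–4 days at 37 °C. Values are expressed as % of untreated controls, and EC50 is derived by linear regression. Duplicate samples.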

[5] = Cytotoxicity against BHK21 cells by MTT assay; type: cell-based, Mesocricetus auratus; details: hamster, BHK-21 cells; summary of the method: as §1
Yellow fever virus = test: Antiviral activity against Yellow fever virus 17D infected in BHK21 cells assessed as inhibition of virus-induced cytopathogenicity after 3 to 4 days by MTT assay; type: functional, cell-based; details: BHK-21
[6] = Cytotoxicity against african green monkey Vero 76 cells after 48 to 96 hrs by MTT assay; type: cell-based; details: chlorocebus sabaeus
Coxsackievirus B5 = test: Antiviral activity against Coxsackie virus type B5 Ohio-1 ATCC VR-29 infected in african green monkey Vero-76 cells assessed as reduction in viral plaque after 3 days by crystal violet staining; type: functional, organism-based; details: Enterovirus B, Ohio-1 ATCC VR-29, Vero 76, 72 h
Summary of the method: (§3)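 Vero-76 monolayers (2×10^5 cells/well) infected for 2 h at 50–100 PFU/well. Unadsorbed virus removed. D-MEM with 1% inactivated FBS, 0.75% methylcellulose and serial compound dilutions added. Incubation at 37 °C for 3 days (CVB-5, HSV-1) or 5 days (RSV). Fixed and stained with 50% ethanol/0.8% crystal violet, then plaques counted. EC50 by linear regression versus untreated controls.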

Poliovirus 1 = test: Antiviral activity against Polio virus type 1 strain sabin ATCC VR-1562 infected in african green monkey Vero-76 cells assessed as reduction in viral plaque after 2 days by crystal violet staining; type: functional, cell-based, Human poliovirus 1 strain Sabin; details: Enterovirus C, ATCC VR-1562, Vero 76, 48 h
Vaccinia virus = test: Antiviral activity against Vaccinia virus Elstree-Lister ATCC VR-1549 infected in african green monkey Vero-76 cells assessed as reduction in viral plaque after 3 days by crystal violet staining; type: functional, organism-based; details: Orthopoxvirus vaccinia, Elstree-Lister ATCC VR-1549, Vero 76, 72 h
[7] = system: Mammalian orthoreovirus 1; test: Antiviral activity against Reovirus 1 3651 ATCC VR-214 infected in BHK21 cells assessed as inhibition of virus-induced cytopathogenicity after 3 to 4 days by MTT assay; type: functional, organism-based; details: Mammalian orthoreovirus 1, 3651 ATCC VR-214, BHK-21; summary of the method: as §2
[8] = system: Vesicular stomatitis Indiana virus; test: Antiviral activity against Vesicular stomatitis virus indiana ATCC VR-1540 infected in african green monkey Vero-76 cells assessed as reduction in viral plaque after 2 days by crystal violet staining; type: functional, organism-based; details: ATCC VR-1540, Vero 76, 48 h
Human alphaherpesvirus 1 = test: Antiviral activity against Herpes simplex virus type 1 KOS ATCC VR-1493 infected in african green monkey Vero-76 cells assessed as reduction in viral plaque after 3 days by crystal violet staining; type: functional, organism-based; details: Human alphaherpesvirus 1, KOS ATCC VR1493, Vero 76, 72 h; summary of the method: as §3
[9] = Antiviral activity against Human respiratory syncytial virus A2 ATCC VR-1540 infected in african green monkey Vero-76 cells assessed as reduction in viral plaque after 5 days by crystal violet staining; type: functional, cell-based; details: ATCC VR-1540, Vero 76, 120 h; summary of the method: as §3

Compound	CC50 at 96 h [1]	EC50 [2]	CC50 [3]	EC50 [4]	CC50 [5]	EC50 (Yellow fever virus)	CC50 [6]	EC50 (Coxsackievirus B5)	EC50 (Poliovirus 1)	EC50 (Vaccinia virus)	EC50 [7]	EC50 [8]	EC50 (Human alphaherpesvirus 1)	EC50 [9]
COc1ccc(-c2nc3cc(C(C)=O)ccc3[nH]2)c(OC)c1	50 µM	> 50 µM	73 µM	21 µM	50 µM	> 50 µM	> 100 µM	> 100 µM	> 100 µM	> 100 µM	–	–	–	–
COc1ccc(-c2nc3cc(C(C)=O)ccc3[nH]2)cc1	24 µM	> 24 µM	58 µM	> 58 µM	40 µM	> 40 µM	> 100 µM	> 100 µM	> 100 µM	> 100 µM	–	–	–	–
C/C(=N\O)c1ccc2[nH]c(-c3ccc(Cl)cc3)nc2c1	20 µM	> 20 µM	37 µM	18 µM	33 µM	> 33 µM	–	–	–	–	–	–	–	–
COc1ccc(-c2nc3cc(/C(C)=N/NC(N)=O)ccc3[nH]2)c(OC)c1	21 µM	≥ 21 µM	> 100 µM	2.55 µM	≥ 100 µM	> 100 µM	80 µM	> 80 µM	> 80 µM	80 µM	> 100 µM	> 80 µM	–	–
C/C(=N\NC(N)=S)c1ccc2[nH]c(-c3ccc(Cl)cc3)nc2c1	2 µM	> 2 µM	> 100 µM	0.85 µM	> 100 µM	> 100 µM	> 100 µM	> 100 µM	> 100 µM	> 100 µM	> 100 µM	> 100 µM	–	–
C/C(=N\NC(N)=S)c1ccc2[nH]c(-c3ccc(C(F)(F)F)cc3)nc2c1	2 µM	> 2 µM	5 µM	> 1.8 µM	5 µM	> 5 µM	22 µM	> 22 µM	> 22 µM	–	–	–	–	–
COc1ccc(-c2nc3cc(/C(C)=N/NC(N)=S)ccc3[nH]2)cc1	5 µM	> 5 µM	13 µM	1.85 µM	13 µM	> 13 µM	> 100 µM	> 100 µM	> 100 µM	> 100 µM	> 13 µM	> 100 µM	–	–
COc1ccc(-c2nc3cc(/C(C)=N/NC(N)=O)ccc3n2C2CCCCC2)c(OC)c1	23 µM	> 23 µM	36 µM	22 µM	19 µM	> 19 µM	20 µM	> 20 µM	> 20 µM	> 20 µM	–	–	> 20 µM	–
CC(=O)c1ccc2c(c1)nc(-c1ccoc1)n2C1CCCCC1	63 µM	> 63 µM	> 100 µM	> 100 µM	77 µM	> 77 µM	80 µM	> 80 µM	> 80 µM	> 80 µM	–	–	> 80 µM	–
CC(=O)c1ccc2c(c1)nc(-c1ccccn1)n2C1CCCCC1	70 µM	> 70 µM	> 100 µM	> 100 µM	≥ 100 µM	> 100 µM	> 90 µM	> 90 µM	> 90 µM	> 90 µM	–	> 90 µM	> 90 µM	–
C/C(=N\NC(N)=O)c1ccc2c(c1)nc(-c1ccccc1)n2C1CCCCC1	–	–	> 100 µM	> 100 µM	> 100 µM	> 100 µM	> 100 µM	> 100 µM	> 100 µM	> 100 µM	> 100 µM	> 100 µM	> 100 µM	> 100 µM
C/C(=N\NC(N)=O)c1ccc2c(c1)nc(-c1ccc(Cl)cc1)n2C1CCCCC1	–	–	> 100 µM	> 100 µM	> 100 µM	> 100 µM	> 100 µM	> 100 µM	> 100 µM	> 100 µM	> 100 µM	> 100 µM	> 100 µM	> 100 µM
C/C(=N\NC(N)=O)c1ccc2c(c1)nc(-c1ccccn1)n2C1CCCCC1	–	–	> 100 µM	> 100 µM	> 100 µM	> 100 µM	> 100 µM	> 100 µM	> 100 µM	> 100 µM	> 100 µM	> 100 µM	> 100 µM	> 100 µM
C/C(=N\NC(N)=O)c1ccc2[nH]c(-c3ccoc3)nc2c1	–	–	> 100 µM	60 µM	> 100 µM	> 100 µM	> 100 µM	> 100 µM	> 100 µM	> 100 µM	> 100 µM	> 100 µM	> 100 µM	> 100 µM
C/C(=N\NC(N)=O)c1ccc2[nH]c(C3CCCCC3)nc2c1	–	–	> 100 µM	44 µM	> 100 µM	> 100 µM	> 100 µM	> 100 µM	> 100 µM	> 100 µM	> 100 µM	> 100 µM	> 100 µM	> 100 µM
